Measured values reported in ChEMBL document CHEMBL4834423, “Discovery of AG-270, a First-in-Class Oral MAT2A Inhibitor for the Treatment of Tumors with Homozygous MTAP Deletion” (J Med Chem, 2021).
≈ marks a conversion by molar mass, not a printed value. Calls of active or inactive are those of the source. No cut-off for these calls is given here.

Experiments:
[1] = target: T1, S-adenosylmethionine synthase isoform type-2 (Homo sapiens, UniProt P31153); experiment: Inhibition of recombinant human MAT2A expressed in baculovirus infected Sf9 cells assessed as S-adenosyl methionine production using L-methionine as substrate incubated for 60 mins followed by substrate addition and measured after 60 mins
Target sequence in this assay (P31153 whole entry, canonical isoform): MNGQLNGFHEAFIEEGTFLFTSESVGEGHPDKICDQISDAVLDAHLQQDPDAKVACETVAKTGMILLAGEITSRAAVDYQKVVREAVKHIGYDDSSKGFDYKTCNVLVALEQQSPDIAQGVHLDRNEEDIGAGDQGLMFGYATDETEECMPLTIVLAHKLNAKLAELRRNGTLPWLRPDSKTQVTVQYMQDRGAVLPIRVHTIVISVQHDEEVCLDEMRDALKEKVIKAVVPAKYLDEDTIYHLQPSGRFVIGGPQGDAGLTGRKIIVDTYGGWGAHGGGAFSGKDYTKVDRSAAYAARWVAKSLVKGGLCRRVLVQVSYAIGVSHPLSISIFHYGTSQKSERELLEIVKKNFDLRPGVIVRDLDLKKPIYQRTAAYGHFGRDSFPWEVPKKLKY

[2] = target: T1, S-adenosylmethionine synthase isoform type-2; experiment: Inhibition of recombinant human MAT2A expressed in baculovirus infected Sf9 cells assessed as S-adenosyl methionine production using L-methionine as substrate incubated for 60 mins followed by substrate addition and measured after 60 mins relative to control; parameters: concentration or dose not given beside the values
Target sequence in this assay (P31153 whole entry, looked up, canonical isoform): as the sequence (P31153 whole entry, canonical isoform) above

[3] = Stability in human liver microsomes assessed as extraction ratio; type: ADME, Microsome; conditions: read-out: ERH
[4] = Cmax in MTAP-null KP4 cells xenografted mouse measured in tumor treated po twice daily; type: ADME, organism-based, Neoplasm; parameters: route oral
How it was run: (§1)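 KP4 MTAP-null xenograft-bearing mice dosed orally twice daily. Cmax was determined in plasma (ng/mL) and tumor (ng/g) after 3 b.i.d. doses.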

[5] = Protein binding in human plasma assessed as unbound fraction; type: ADME, cell-free
[6] = Efflux ratio of apparent permeability from basolateral side to apical side over apical side to basolateral side in human Caco-2 cells; type: ADME, cell-based
[7] = Plasma protein binding in human by ultracentrifugation; type: ADME, cell-free; conditions: read-out: PPB (converted)
How it was run: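 Human plasma protein binding was determined by ultracentrifugation.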

[8] = Cmax in MTAP-null KP4 cells xenografted mouse plasma treated po twice daily; type: ADME, organism-based; parameters: route oral; how it was run: as §1
[9] = Plasma protein binding in mouse by ultracentrifugation; type: ADME, cell-free; conditions: read-out: PPB (converted)
[10] = Solubility of compound at pH 2; type: physicochemical; conditions: buffer
[11] = AUC (0 to 12 hrs) in MTAP-null KP4 cells xenografted mouse plasma treated po twice daily; type: ADME, organism-based; parameters: time < 12 hr, route oral; conditions: in vivo
[12] = AUC (0 to 12 hrs) in MTAP-null KP4 cells xenografted mouse measured in tumor treated po twice daily; type: ADME, organism-based, Neoplasm; parameters: time < 12 hr, route oral; conditions: in vivo
[13] = Permeability from apical to basolateral side in human Caco-2 cells; type: ADME, cell-based; conditions: read-out: permeability
[14] = Solubility of compound at pH 7.4; type: physicochemical; conditions: buffer
cells = conditions: Homo sapiens, HCT-116, 72 h
HCT-116 = experiment: cells; conditions: Homo sapiens, HCT-116, 96 h
[15] = target: T1, S-adenosylmethionine synthase isoform type-2; experiment: Inhibition of MAT2A (unknown origin) enzymatic assay
Target sequence in this assay (P31153 whole entry, canonical isoform): as above

[16] = target: T1, S-adenosylmethionine synthase isoform type-2; experiment: Binding affinity to MAT2A (unknown origin) by surface plasmon resonance assay
How it was run: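 SPR: His-tagged MAT2A was captured on CM5 chips via covalently coupled penta-anti-His IgG (~16 000 RU), to a capture level of ~7500 RU.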
Target sequence in this assay (P31153 whole entry, canonical isoform): as above

## Cc1[nH]c2c(N3CCCCC3)c(-c3ccccc3)nn2c(=O)c1-c1cn[nH]c1
[1]; read-out: IC50
  IC50: 1310 nM
[2]
  inhibition: 95%

## Cc1[nH]c2c(C3CCCCC3)c(-c3ccccc3)nn2c(=O)c1-c1ccc2ncccc2c1
[3]
  hepatic extraction ratio: 0.66
[1]; read-out: IC50
  IC50: 66 nM
[2]
  inhibition: 93%

## Cc1[nH]c2c(-c3ccccc3)c(-c3ccccc3)nn2c(=O)c1-c1ccc2ncccc2c1
[4]
  Cmax: 32300 ng/g
[5]
  fraction unbound: 0.0003
[6]
  efflux ratio: 6
[7]
  fraction unbound: < 0.001
[8]
  Cmax: 179 µg/mL
[9]
  fraction unbound: 0.0003
[10]
  solubility: 67 µM (≈ 28.7 µg/mL)
[3]
  hepatic extraction ratio: 0.16
[11]
  AUC: 1650000 ng·h/g
[1]; read-out: IC50
  IC50: 97 nM
[12]
  AUC: 372000 ng·h/g
[13]
  Papp A→B: 6.75 ×10⁻⁶ cm/s
[14]
  solubility: 15 µM (≈ 6.43 µg/mL)
[2]
  inhibition: 95%

## Cc1[nH]c2c(N3CCCCC3)c(-c3ccccc3)nn2c(=O)c1-c1ccc2c(c1)OCO2
[3]
  hepatic extraction ratio: 0.83
[1]; read-out: IC50
  IC50: 8 nM
[2]
  inhibition: 93%

## Cc1cc(=O)n2nc(C3=CCCCC3)c(-c3ccccc3)c2[nH]1
[1]; sf9
  IC50: Not Active

## Cc1[nH]c2c(N3CCCCC3)c(-c3ccccc3)nn2c(=O)c1-c1cscn1
[1]; read-out: IC50
  IC50: 158 nM
[2]
  inhibition: 85%

## Cc1cc(=O)n2nc(-c3ccccc3)c(C3CCCCC3)c2[nH]1
[1]; read-out: IC50
  IC50: 660 nM
[2]
  inhibition: 59%

## Cc1[nH]c2c(C3=CCCCC3)c(-c3ccccc3)nn2c(=O)c1-c1ccc2ncccc2c1
[1]; read-out: IC50
  IC50: 25 nM
[2]
  inhibition: 96%

## Cc1[nH]c2c(N3CCCCC3)c(-c3ccccc3)nn2c(=O)c1-c1ccc(O)cc1
[5]
  fraction unbound: 0.0009
[7]
  fraction unbound: 0.001
cells
  IC50: 100 nM
[1]; read-out: IC50
  IC50: 57 nM
[2]
  inhibition: 91%

## Cc1cc(=O)n2nc(-c3ccccc3)c(N3CCCCC3)c2[nH]1
[10]
  solubility: 61 µM (≈ 18.8 µg/mL)
[1]; read-out: IC50
  IC50: 260 nM
[14]
  solubility: 13 µM (≈ 4.01 µg/mL)
[2]
  inhibition: 86%

## CC(=O)Nc1cc(=O)n2nc(-c3ccccc3)c(-c3ccccc3)c2[nH]1
[1]; read-out: IC50
  IC50: 4110 nM
[2]
  inhibition: 85%

## Cc1cc(=O)n2nc(-c3cccc(F)c3)c(-c3ccccc3)c2[nH]1
[1]; read-out: IC50
  IC50: 1900 nM
[2]
  inhibition: 76%

## O=c1c(-c2ccc(O)cc2)c(Nc2cc[nH]n2)[nH]c2c(-c3ccccc3)c(-c3ccccc3)nn12
[3]
  hepatic extraction ratio: 0.26
[1]; read-out: IC50
  IC50: 7 nM
[2]
  inhibition: 93%
HCT-116
  IC50: 527 nM

## Cc1cc(=O)n2nc(-c3cccc(O)c3)c(-c3ccccc3)c2[nH]1
cells
  IC50: 7650 nM
[1]; read-out: IC50
  IC50: 12200 nM
[2]
  inhibition: 92%
HCT-116
  IC50: 75000 nM

## Cc1cc(=O)n2nc(-c3cn[nH]c3)c(-c3ccccc3)c2[nH]1
[1]; read-out: IC50
  IC50: 50100 nM
[2]
  inhibition: inactive

## Cc1[nH]c2c(-c3ccccc3)c(-c3ccccc3)nn2c(=O)c1-c1ccc(O)cc1
[3]
  hepatic extraction ratio: 0.54
[1]; read-out: IC50
  IC50: 33 nM
[2]
  inhibition: 93%

## Nc1cc(=O)n2nc(-c3ccccc3)c(-c3ccccc3)c2[nH]1
[1]; sf9
  IC50: Not Active

## Cc1[nH]c2c(C3=CCCC3)c(-c3ccccc3)nn2c(=O)c1-c1ccc2ncccc2c1
[1]; read-out: IC50
  IC50: 159 nM
[2]
  inhibition: 96%

## Cc1c(-c2ccc3ncccc3c2)c(=O)n2nc(-c3ccccc3)c(-c3ccccc3)c2n1C
[5]
  fraction unbound: 0.009
[7]
  fraction unbound: 0.009
[1]; read-out: IC50
  IC50: 120 nM
[2]
  inhibition: 61%

## COc1ccc(-c2c(Nc3ccon3)[nH]c3c(C4=CCCCC4)c(-c4ccccc4)nn3c2=O)cc1
[3]
  hepatic extraction ratio: 0.11
cells
  IC50: 65 nM
[1]; read-out: IC50
  IC50: 10 nM
[2]
  inhibition: 94%
HCT-116
  IC50: 812 nM

## Cc1cc(=O)n2nc(-c3ccccc3)c(C3=CCCC3)c2[nH]1
cells
  IC50: 588 nM
[1]; read-out: IC50
  IC50: 1140 nM
[2]
  inhibition: 84%
HCT-116
  IC50: 82000 nM

## Cc1cc(=O)n2nc(-c3nccs3)c(-c3ccccc3)c2[nH]1
[1]; read-out: IC50
  IC50: 78800 nM
[2]
  inhibition: 63%

## Cc1cc(=O)n2nc(-c3ccccc3)c(-c3ccccn3)c2[nH]1
[1]; read-out: IC50
  IC50: 7100 nM
[2]
  inhibition: 79%

## CCOC(=O)c1nnc(Nc2[nH]c3c(-c4ccccc4)c(-c4ccccc4)nn3c(=O)c2-c2ccc3ncccc3c2)o1
[3]
  hepatic extraction ratio: 0.7
[1]; read-out: IC50
  IC50: 4 nM
[2]
  inhibition: 88%

## CCOC(=O)n1ccc(Nc2[nH]c3c(-c4ccccc4)c(-c4ccccc4)nn3c(=O)c2-c2ccc(OC)cc2)n1
[3]
  hepatic extraction ratio: 0.51
cells
  IC50: 15 nM
[1]; read-out: IC50
  IC50: 11 nM
[2]
  inhibition: 93%
HCT-116
  IC50: 430 nM

## O=c1c(-c2ccc3ncccc3c2)c(Nc2cc[nH]n2)[nH]c2c(-c3ccccc3)c(-c3ccccc3)nn12
[3]
  hepatic extraction ratio: 0.49
[1]; read-out: IC50
  IC50: 7 nM
[2]
  inhibition: 94%
HCT-116
  IC50: 522 nM

## Cc1cc(=O)n2nc(C)c(-c3ccccc3)c2[nH]1
[15]
  IC50: 620000 nM

## COc1ccc(-c2c(Nc3cc[nH]n3)[nH]c3c(-c4ccccc4)c(-c4ccccc4)nn3c2=O)cc1
[3]
  hepatic extraction ratio: 0.36
cells
  IC50: 8 nM
[1]; read-out: IC50
  IC50: 13 nM
[2]
  inhibition: 94%
HCT-116
  IC50: 892000 nM

## Cc1cc(=O)n2nc(-c3ccco3)c(-c3ccccc3)c2[nH]1
[1]; read-out: IC50
  IC50: 1500 nM
[2]
  inhibition: 65%

## Cc1cc(=O)n2nc(-c3ccccc3)c(C3CCCC3)c2[nH]1
[1]; read-out: IC50
  IC50: 680 nM
[2]
  inhibition: 88%

## Cc1cc(=O)n2nc(-c3ccccc3)c(-c3ccco3)c2[nH]1
[1]; read-out: IC50
  IC50: 3660 nM
[2]
  inhibition: 90%

## Cc1cc(=O)n2nc(-c3ccccc3)c(C3=CCCCC3)c2[nH]1
[10]
  solubility: < 0.5 µM
cells
  IC50: 106 nM
[1]; read-out: IC50
  IC50: 260 nM
[14]
  solubility: < 0.5 µM
[2]
  inhibition: 85%
HCT-116
  IC50: 72000 nM

## Cc1[nH]c2c(N3CCCCC3)c(-c3ccccc3)nn2c(=O)c1-c1ccccc1
[1]; read-out: IC50
  IC50: 150 nM
[2]
  inhibition: 93%

## COc1ccc(-c2c(Nc3cnccn3)[nH]c3c(C4=CCCCC4)c(-c4ccccc4)nn3c2=O)cc1
cells
  IC50: 16 nM
[1]; read-out: IC50
  IC50: 28 nM
[2]
  inhibition: 95%
HCT-116
  IC50: 409 nM

## Cc1c(-c2ccc(O)cc2)c(=O)n2nc(-c3ccccc3)c(N3CCCCC3)c2n1C
[5]
  fraction unbound: 0.0154
[7]
  fraction unbound: 0.0154
[1]; read-out: IC50
  IC50: 102 nM
[2]
  inhibition: 66%

## CCc1cc(=O)n2nc(-c3ccccc3)c(-c3ccccc3)c2[nH]1
[1]; read-out: IC50
  IC50: 3660 nM
[2]
  inhibition: 54%

## Cc1[nH]c2c(N3CCCCC3)c(-c3ccccc3)nn2c(=O)c1-c1ccc2[nH]c(N)nc2c1
[3]
  hepatic extraction ratio: 0.75
[1]; read-out: IC50
  IC50: 83 nM
[2]
  inhibition: 94%

## COc1ccc(-c2c(Nc3ccccn3)[nH]c3c(-c4ccccc4)c(-c4ccccc4)nn3c2=O)cc1
[3]
  hepatic extraction ratio: 0.13
cells
  IC50: 25 nM
[1]; read-out: IC50
  IC50: 7 nM
[2]
  inhibition: 85%
HCT-116
  IC50: 793 nM

## O=c1cc(Nc2ccccc2)[nH]c2c(-c3ccccc3)c(-c3ccccc3)nn12
[1]; read-out: IC50
  IC50: 16600 nM
[2]
  inhibition: 70%

## O=c1cc(Nc2cc[nH]n2)[nH]c2c(-c3ccccc3)c(-c3ccccc3)nn12
[1]; read-out: IC50
  IC50: 270 nM
[2]
  inhibition: 88%

## COc1ccc(-c2c(Nc3cc[nH]n3)[nH]c3c(C4=CCCCC4)c(-c4ccccc4)nn3c2=O)cc1
[3]
  hepatic extraction ratio: 0.56
cells
  IC50: 21 nM
[1]; read-out: IC50
  IC50: 5 nM
[2]
  inhibition: 96%
HCT-116
  IC50: 80 nM

## Cc1[nH]c2c(N3CCCCC3)c(-c3ccccc3)nn2c(=O)c1-c1ccc2[nH]cnc2c1
[3]
  hepatic extraction ratio: 0.79
[1]; read-out: IC50
  IC50: 45 nM
[2]
  inhibition: 92%

## Cc1[nH]c2c(N3CCCCC3)c(-c3ccccc3)nn2c(=O)c1-c1ccncc1
[1]; read-out: IC50
  IC50: 160 nM
[2]
  inhibition: 91%

## Cc1cc(=O)n2nc(-c3ccccc3)c(-c3ccccc3)c2[nH]1
[16]
  Kd: 70000 nM
[1]; read-out: IC50
  IC50: 1500 nM
[15]
  IC50: 1500 nM
[2]
  inhibition: 69%

## O=c1c(-c2ccc3ncccc3c2)c(Nc2cc[nH]n2)[nH]c2c(C3=CCCCC3)c(-c3ccccc3)nn12
[3]
  hepatic extraction ratio: 0.55
cells
  IC50: 18 nM
[1]; read-out: IC50
  IC50: 4 nM
[2]
  inhibition: 92%
HCT-116
  IC50: 73 nM

## Cc1[nH]c2c(N3CCCCC3)c(-c3ccccc3)nn2c(=O)c1-c1ccc2ncccc2c1
[3]
  hepatic extraction ratio: 0.88
[1]; read-out: IC50
  IC50: 52 nM
[2]
  inhibition: 95%
